Assay results reported in PMC4168221 (Clinical Drug Investigation, 2014).
Read-outs that look alike come from different tables or passages of the source.

Assays:
[1] = assay type: in vivo, human (Japanese patients with type 2 diabetes mellitus); settings: for AUC∞ / C max / CL/F / Vd/F / t ½: mean (SD); for t max: median (range)
Method in brief: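 Single oral dose (100 or 200 mg) given before breakfast in a two-period crossover. Blood was drawn pre-dose and at 0.5–72 h (13 samples) into K2EDTA, iced, centrifuged, and plasma stored at −20 °C. Parent drug was measured by HPLC–MS/MS (1–2,000 ng/mL). Metabolites were measured by acetonitrile precipitation then HPLC–MS/MS (5–10,000 ng/mL). Group ratios are least square means with 90 % CI.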

[2] = Japanese patients with type 2 diabetes; cited from earlier work
blood glucose = settings: phase III; non-Japanese type 2 diabetes patients with moderate renal impairment (eGFR ≥30 and <50 mL/min/1.73 m^2); cited from earlier work
[3] = single dose of canagliflozin 100 mg; non-Japanese patients with normal renal function or mild renal impairment; cited from earlier work
[4] = canagliflozin 100 mg single dose
[5] = canagliflozin 100 mg single dose, moderate renal impairment (n = 12)
[6] = canagliflozin 100 mg, moderate renal impairment (n = 12)
[7] = canagliflozin 100 mg, normal renal function or mild renal impairment (n = 12)
[8] = canagliflozin 200 mg single dose
[9] = canagliflozin 200 mg single dose, moderate renal impairment (n = 12)
[10] = canagliflozin 200 mg, moderate renal impairment (n = 12)
[11] = canagliflozin 200 mg, normal renal function or mild renal impairment (n = 12)

## Cc1ccc([C@@H]2O[C@H](CO)[C@@H](O)[C@H](O)[C@H]2O)cc1Cc1ccc(-c2ccc(F)cc2)s1 [Canagliflozin, canagliflozin]
[1]; 100 and 200 mg single doses
  time to reach maximum concentration (C max), median: ≤ 1 h
[1]; [4]
  AUC∞ ratio (90 % CI) of least square means, moderate renal impairment relative to normal renal function or mild renal impairment: 1.258 (1.061–1.490)
  C max ratio (90 % CI) of least square means, moderate renal impairment relative to normal renal function or mild renal impairment: 0.982 (0.821–1.173)
[1]; canagliflozin 100 mg single dose, listed as canagliflozin
  AUC∞ ratio (90 % CI) of least square means, moderate renal impairment relative to normal renal function or mild renal impairment: 1.258 [1.061–1.490]
[1]; [5]
  AUC∞: 8,766 (2551) ng·h/mL
  C max: 1,197.13 (310.56) ng/mL
[1]; [6]
  CL/F: 12.15 (2.87) L/h
  Vd/F: 264 (81) L
  t ½: 15.50 (4.35) h
  t max: 1.0 (1.0–3.0) h
[1]; [7]
  CL/F: 15.24 (3.65) L/h
  Vd/F: 269 (66) L
  t ½: 12.58 (3.14) h
  t max: 1.0 (1.0–3.0) h
[1]; [8]
  AUC∞ ratio (90 % CI) of least square means, moderate renal impairment relative to normal renal function or mild renal impairment: 1.216 (1.026–1.441)
  C max ratio (90 % CI) of least square means, moderate renal impairment relative to normal renal function or mild renal impairment: 0.989 (0.827–1.182)
[1]; canagliflozin 200 mg single dose, listed as canagliflozin
  AUC∞ ratio (90 % CI) of least square means, moderate renal impairment relative to normal renal function or mild renal impairment: 1.216 [1.026–1.441]
[1]; [9]
  AUC∞: 17,835 (4434) ng·h/mL
  C max: 2,333.36 (414.90) ng/mL
[1]; [10]
  CL/F: 11.73 (2.36) L/h
  Vd/F: 242 (67) L
  t ½: 15.15 (6.68) h
  t max: 1.0 (1.0–2.0) h
[1]; [11]
  CL/F: 14.43 (3.73) L/h
  Vd/F: 244 (53) L
  t ½: 12.10 (2.66) h
  t max: 1.0 (1.0–6.0) h
[1]; patients with normal or mild renal impairment, both doses
  half-life (t ½): over 12 h
[1]; single dose of 100 mg, Japanese population with mild or no renal impairment
  AUC from time zero to 24 h: 5,645 ng·h/mL
[2]
  body weight: significantly reduced
Blood glucose
  blood glucose-lowering effect compared with placebo: significant blood glucose-lowering effect
[3]
  mean 24-h urinary excretion ratio: 0.55%
